From ChEMBL document CHEMBL1124414, “2(1H)-quinolinones with cardiac stimulant activity. 2. Synthesis and biological activities of 6-(N-linked, five-membered heteroaryl) derivatives” (1989)

Legend:
Canis familiaris [1] = experiment: Compound was examined for effects on cardiac contractility after oral administration of 0.25 mg/Kg to conscious dogs for 1 hr; format: functional, Canis lupus familiaris, Heart
Method in brief: (§1)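 Conscious dogs dosed orally by gavage with a solution of test substance. QA interval recorded every 0.16 h from 0.5 h predose to up to 4 h postdose. Each time-point value is the mean of six consecutive sets, each set the mean over an 8-s period. Result is the change from mean predose control QA interval, read at 1 h and 3 h. Saline-dosed controls n = 8.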

Canis familiaris [2] = experiment: Compound was examined for effects on cardiac contractility to decrease in QA interval after oral administration of 0.25 mg/Kg to conscious dogs for 3h; format: functional, Canis lupus familiaris, Heart; method in brief: as §1
Canis familiaris [3] = experiment: Compound was tested for cardiotonic activity after intravenous administration of 12.5 ug/Kg to anesthetized dogs; format: functional, Canis lupus familiaris
Method in brief: (§2)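 Anesthetized dogs with left ventricular pressure recorded by Millar catheter via the carotid artery. The signal is differentiated to give dP/dt max as the contractility index. Equilibration 0.75 h after surgery. Drug given iv in 0.9% saline 0.5 h after a standard inotrope (50 μg/kg). Doses repeated once control levels returned, at least 0.5 h apart. Result is % increase in dP/dt max after a single dose.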

Canis familiaris [4] = experiment: Relative inotropic potency compared with 4-[4-[2-(1,1-dioxo-2-isothiazolidinyl)ethyl]-1-piperidinyl]-6,7-dimethoxyquinazoline at 50 ug/kg after administration at 12.5 ug/kg intravenously to anesthetized dogs; format: functional, Canis lupus familiaris
Method in brief: (§3)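 Anesthetized dogs instrumented for dP/dt max from left ventricular pressure by carotid catheter. Drug given iv in 0.9% saline. The standard quinazoline inotrope (50 μg/kg iv) was tested in the same dog. Relative potency = (% increase in dP/dt max to drug ÷ % increase to standard) × (standard dose ÷ drug dose).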

Canis familiaris [5] = experiment: Relative inotropic potency compared with 4-[4-[2-(1,1-dioxo-2-isothiazolidinyl)ethyl]-1-piperidinyl]-6,7-dimethoxyquinazoline at 50 ug/kg after administration at 250 ug/kg intravenously to anesthetized dogs; format: functional, Canis lupus familiaris; method in brief: as §3
Canis familiaris [6] = experiment: Compound was tested for cardiotonic activity after intravenous administration of 250 ug/Kg to anesthetized dogs; format: functional, Canis lupus familiaris; method in brief: as §2
Canis familiaris [7] = experiment: Compound was examined for effects on cardiac contractility to decrease in QA interval after oral administration of 0.125 mg/Kg to conscious dogs for 3h; format: functional, Canis lupus familiaris, Heart; method in brief: as §1
Canis familiaris [8] = experiment: Compound was examined for effects on cardiac contractility after oral administration of 0.125 mg/Kg to conscious dogs for 1 hr; format: functional, Canis lupus familiaris, Heart; method in brief: as §1
Canis familiaris [9] = experiment: Relative inotropic potency compared with 4-[4-[2-(1,1-dioxo-2-isothiazolidinyl)ethyl]-1-piperidinyl]-6,7-dimethoxyquinazoline at 50 ug/kg after administration at 6.5 ug/kg intravenously to anesthetized dogs; format: functional, Canis lupus familiaris; details: in the assay text read “6.25 ug/kg” for “6.5 ug/kg”; method in brief: as §3
Canis familiaris [10] = experiment: Compound was examined for effects on cardiac contractility after oral administration of 0.0625 mg/Kg to conscious dogs for 1 hr; format: functional, Canis lupus familiaris, Heart; method in brief: as §1
Canis familiaris [11] = experiment: Compound was examined for effects on cardiac contractility to decrease in QA interval after oral administration of 0.0625 mg/Kg to conscious dogs for 3h; format: functional, Canis lupus familiaris, Heart; method in brief: as §1
Canis familiaris [12] = experiment: Compound was tested for cardiotonic activity after intravenous administration of 6.25 ug/Kg to anesthetized dogs; format: functional, Canis lupus familiaris; method in brief: as §2
Canis familiaris [13] = experiment: Compound was tested for cardiotonic activity after intravenous administration of 25 ug/Kg to anesthetized dogs; format: functional, Canis lupus familiaris; method in brief: as §2
Canis familiaris [14] = experiment: Relative inotropic potency compared with 4-[4-[2-(1,1-dioxo-2-isothiazolidinyl)ethyl]-1-piperidinyl]-6,7-dimethoxyquinazoline at 50 ug/kg after administration at 25 ug/kg intravenously to anesthetized dogs; format: functional, Canis lupus familiaris; method in brief: as §3
Canis familiaris [15] = experiment: Compound was tested for cardiotonic activity after intravenous administration of 50 ug/Kg to anesthetized dogs; format: functional, Canis lupus familiaris; method in brief: as §2
Canis familiaris [16] = experiment: Relative inotropic potency compared with 4-[4-[2-(1,1-dioxo-2-isothiazolidinyl)ethyl]-1-piperidinyl]-6,7-dimethoxyquinazoline at 50 ug/kg after administration of 50 ug/kg intravenously to anesthetized dogs; format: functional, Canis lupus familiaris; method in brief: as §3
Canis familiaris [17] = experiment: Compound was tested for cardiotonic activity after intravenous administration of 10 ug/Kg to anesthetized dogs; format: functional, Canis lupus familiaris; method in brief: as §2
Canis familiaris [18] = experiment: Relative inotropic potency compared with 4-[4-[2-(1,1-dioxo-2-isothiazolidinyl)ethyl]-1-piperidinyl]-6,7-dimethoxyquinazoline at 50 ug/kg after administration at 10 ug/kg intravenously to anesthetized dogs; format: functional, Canis lupus familiaris; method in brief: as §3
Canis familiaris [19] = experiment: Relative inotropic potency compared with 4-[4-[2-(1,1-dioxo-2-isothiazolidinyl)ethyl]-1-piperidinyl]-6,7-dimethoxyquinazoline at 50 ug/kg after administration at 50 ug/kg intravenously to anesthetized dogs; format: functional, Canis lupus familiaris; method in brief: as §3
Canis familiaris [20] = experiment: Compound was examined for effects on cardiac contractility to decrease in QA interval after oral administration of 1 mg/Kg to conscious dogs for 3h; format: functional, Canis lupus familiaris, Heart; method in brief: as §1
Canis familiaris [21] = experiment: Compound was examined for effects on cardiac contractility after oral administration of 1 mg/Kg to conscious dogs for 1 hr; format: functional, Canis lupus familiaris, Heart; method in brief: as §1
Canis familiaris [22] = experiment: Relative inotropic potency compared with 4-[4-[2-(1,1-dioxo-2-isothiazolidinyl)ethyl]-1-piperidinyl]-6,7-dimethoxyquinazoline at 50 ug/kg after iv administration of 25 ug/kg to anesthetized dogs; format: functional, Canis lupus familiaris; method in brief: as §3
Canis familiaris [23] = experiment: Compound was examined for effects on cardiac contractility to decrease in QA interval after oral administration of 0.5 mg/Kg to conscious dogs for 3h; format: functional, Canis lupus familiaris, Heart; method in brief: as §1
Canis familiaris [24] = experiment: Compound was examined for effects on cardiac contractility after oral administration of 0.5 mg/Kg to conscious dogs for 1 hr; format: functional, Canis lupus familiaris, Heart; method in brief: as §1

Cc1cn(-c2cc(C)c3[nH]c(=O)ccc3c2)c(C)n1 [NANTERINONE]
Decrease in QA interval (Canis familiaris [1]): 16 ms | Decrease in QA interval (Canis familiaris [2]): 17 ms | Increase in dP/dt max (Canis familiaris [3]): 40% | Relative inotropic potency (Canis familiaris [4]): 7.6

Cc1cn(-c2ccc3nc(O)ccc3c2)c(C)n1
Relative inotropic potency (Canis familiaris [5]): 0.2 | Increase in dP/dt max (Canis familiaris [6]): 29%

Cc1cc(-n2cnc(C(F)(F)F)c2)cc2ccc(O)nc12
Decrease in QA interval (Canis familiaris [7]): 5 ms | Decrease in QA interval (Canis familiaris [8]): 11 ms | Increase in dP/dt max (Canis familiaris [3]): 82% | Relative inotropic potency (Canis familiaris [4]): 4.5

Cc1cn(-c2cc(C(F)(F)F)c3nc(O)ccc3c2)c(C)n1
Relative inotropic potency (Canis familiaris [5]): 0.2 | Increase in dP/dt max (Canis familiaris [6]): 22%

Cc1cn(-c2cc(C)c3nc(O)ccc3c2)cn1
Relative inotropic potency (Canis familiaris [9]): 16.3 | Decrease in QA interval (Canis familiaris [10]): 12 ms | Decrease in QA interval (Canis familiaris [11]): 7 ms | Increase in dP/dt max (Canis familiaris [12]): 59%

Cc1[nH]c(=O)c(C#N)cc1-c1ccncc1 [MILRINONE]
Increase in dP/dt max (Canis familiaris [13]): 46% | Decrease in QA interval (Canis familiaris [1]): 13 ms | Decrease in QA interval (Canis familiaris [2]): 7 ms | Relative inotropic potency (Canis familiaris [14]): 1.6

Cc1cc(-n2cnnc2)cc2ccc(O)nc12
Decrease in QA interval (Canis familiaris [1]): 15 ms | Decrease in QA interval (Canis familiaris [2]): 17 ms | Increase in dP/dt max (Canis familiaris [15]): 68% | Relative inotropic potency (Canis familiaris [14]; in the assay text read “administration at 50 ug/kg” for “administration at 25 ug/kg”): 2.3

Cc1cc(-n2cnnn2)cc2ccc(O)nc12
Increase in dP/dt max (Canis familiaris [13]): 117% | Decrease in QA interval (Canis familiaris [1]): 15 ms | Decrease in QA interval (Canis familiaris [2]): 16 ms | Relative inotropic potency (Canis familiaris [14]): 3.4

Cc1cc(-n2ccnc2C)cc2ccc(O)nc12
Decrease in QA interval (Canis familiaris [7]): 13 ms | Decrease in QA interval (Canis familiaris [8]): 14 ms | Increase in dP/dt max (Canis familiaris [3]): 50% | Relative inotropic potency (Canis familiaris [4]): 5.5

Cc1cc(-n2cccn2)cc2ccc(O)nc12
Relative inotropic potency (Canis familiaris [16]): 1.7 | Increase in dP/dt max (Canis familiaris [15]): 79%

Cc1cn(-c2cc(C)c3c(c2)C(C)CC(=O)N3)c(C)n1 (stereo unspecified)
Increase in dP/dt max (Canis familiaris [17]): 20% | Relative inotropic potency (Canis familiaris [18]): 1.9

Cc1cn(-c2cc(C)c3c(c2)CCC(=O)N3)c(C)n1
Relative inotropic potency (Canis familiaris [19]): 0.9 | Decrease in QA interval (Canis familiaris [20]): 13 ms | Increase in dP/dt max (Canis familiaris [15]): 52% | Decrease in QA interval (Canis familiaris [21]): 12 ms

Cc1cc(-n2ncnn2)cc2ccc(O)nc12
Relative inotropic potency (Canis familiaris [19]): 1.1 | Increase in dP/dt max (Canis familiaris [15]): 24%

Cc1cc(-n2cncc2C)cc2ccc(O)nc12
Decrease in QA interval (Canis familiaris [7]): 11 ms | Decrease in QA interval (Canis familiaris [8]): 14 ms | Increase in dP/dt max (Canis familiaris [3]): 55% | Relative inotropic potency (Canis familiaris [4]): 4.9

Cc1cc(-n2ccnc2)cc2ccc(O)nc12
Relative inotropic potency (Canis familiaris [22]): 4.5 | Increase in dP/dt max (Canis familiaris [13]): 139% | Decrease in QA interval (Canis familiaris [1]): 20 ms | Decrease in QA interval (Canis familiaris [2]): 15 ms

Cc1cn(-c2cc(C)c3nc(O)cc(C)c3c2)c(C)n1
Increase in dP/dt max (Canis familiaris [17]): 10% | Relative inotropic potency (Canis familiaris [18]): 1.2

Cc1cc(-n2cncn2)cc2ccc(O)nc12
Increase in dP/dt max (Canis familiaris [13]): 67% | Decrease in QA interval (Canis familiaris [23]): 21 ms | Decrease in QA interval (Canis familiaris [24]): 21 ms | Relative inotropic potency (Canis familiaris [14]): 3.6
